# According to ChEMBL document CHEMBL1255409, “In vitro activity of ceftaroline against 623 diverse strains of anaerobic bacteria” (2010):
# Key:
# Format in all cases: functional
# [1] = test system: Bacteroides thetaiotaomicron; experiment: Antimicrobial activity against Bacteroides thetaiotaomicron under anaerobic conditions after 44 hrs by CLSI-M11-47 protocol based agar dilution method
# In short: (§1)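 Reference agar dilution per CLSI M11-A7 with plates made on test day. Clinical isolates were stored at −70°C in 20% skim milk, subcultured twice, and 48-h cell paste was suspended in brucella broth to 0.5 McFarland. About 10^5 CFU/spot was applied with a Steers replicator. Plates were incubated 44 h at 37°C anaerobically. MIC was the lowest concentration giving complete inhibition or marked growth reduction versus the drug-free control.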
# Bacteroides fragilis = experiment: Antimicrobial activity against Bacteroides fragilis spp. under anaerobic conditions after 44 hrs by CLSI-M11-47 protocol based agar dilution method; in short: as §1
# Bacteroides ovatus = experiment: Antimicrobial activity against Bacteroides ovatus under anaerobic conditions after 44 hrs by CLSI-M11-47 protocol based agar dilution method; in short: as §1
# Prevotella buccae = experiment: Antimicrobial activity against Prevotella buccae under anaerobic conditions after 44 hrs by CLSI-M11-47 protocol based agar dilution method; conditions: Segatella buccae
# In short: (§2)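 Clinical isolates were stored at −70°C in 20% skim milk and identified phenotypically or by partial 16S rRNA sequencing. Each strain was subcultured twice from frozen stock. Cell paste from 48-h cultures was suspended in brucella broth to a 0.5 McFarland standard. About 10^5 CFU per spot were applied by Steers replicator to agar dilution plates prepared on the day of testing. Plates were incubated 44 h at 37°C in an anaerobic chamber. MIC was taken as the lowest concentration giving complete inhibition or marked reduction of growth versus the drug-free control.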
# Prevotella intermedia = experiment: Antimicrobial activity against Prevotella intermedia under anaerobic conditions after 44 hrs by CLSI-M11-47 protocol based agar dilution method; in short: as §2
# Prevotella nanceiensis = experiment: Antimicrobial activity against Prevotella nanceiensis under anaerobic conditions after 44 hrs by CLSI-M11-47 protocol based agar dilution method; conditions: Hoylesella nanceiensis; in short: as §2
# Prevotella oris = experiment: Antimicrobial activity against Prevotella oris under anaerobic conditions after 44 hrs by CLSI-M11-47 protocol based agar dilution method; conditions: Segatella oris; in short: as §2
# Anaerococcus tetradius = experiment: Antimicrobial activity against Anaerococcus tetradius under anaerobic conditions after 44 hrs by CLSI-M11-47 protocol based agar dilution method; in short: as §1
# [2] = test system: Peptoniphilus asaccharolyticus; experiment: Antimicrobial activity against Peptoniphilus asaccharolyticus under anaerobic conditions after 44 hrs by CLSI-M11-47 protocol based agar dilution method; in short: as §2
# Schaalia odontolytica = experiment: Antimicrobial activity against Actinomyces odontolyticus under anaerobic conditions after 44 hrs by CLSI-M11-47 protocol based agar dilution method; in short: as §1
# Actinomyces turicensis = experiment: Antimicrobial activity against Actinomyces turicensis under anaerobic conditions after 44 hrs by CLSI-M11-47 protocol based agar dilution method; conditions: Schaalia turicensis; in short: as §1
# Cutibacterium acnes = experiment: Antimicrobial activity against Propionibacterium acnes under anaerobic conditions after 44 hrs by CLSI-M11-47 protocol based agar dilution method; in short: as §2
# Collinsella aerofaciens = experiment: Antimicrobial activity against Colinsella aerofaciens under anaerobic conditions after 44 hrs by CLSI-M11-47 protocol based agar dilution method; in short: as §1
# Eubacterium cylindroides = experiment: Antimicrobial activity against Eubacterium cylindroides under anaerobic conditions after 44 hrs by CLSI-M11-47 protocol based agar dilution method; conditions: Faecalitalea cylindroides; in short: as §1
# Slackia exigua = experiment: Antimicrobial activity against Slackia exigua under anaerobic conditions after 44 hrs by CLSI-M11-47 protocol based agar dilution method; in short: as §2
# [3] = test system: Lacticaseibacillus rhamnosus; experiment: Antimicrobial activity against Lactobacillus rhamnosus under anaerobic conditions after 44 hrs by CLSI-M11-47 protocol based agar dilution method; in short: as §2
# Thomasclavelia ramosa = experiment: Antimicrobial activity against Clostridium ramosum under anaerobic conditions after 44 hrs by CLSI-M11-47 protocol based agar dilution method; in short: as §1
# Clostridioides difficile = experiment: Antimicrobial activity against Clostridium difficile under anaerobic conditions after 44 hrs by CLSI-M11-47 protocol based agar dilution method; in short: as §1
# [4] = test system: Clostridium paraputrificum; experiment: Antimicrobial activity against Clostridium paraputrificum under anaerobic conditions after 44 hrs by CLSI-M11-47 protocol based agar dilution method; in short: as §1
# [5] = test system: Paeniclostridium sordellii; experiment: Antimicrobial activity against Clostridium sordellii under anaerobic conditions after 44 hrs by CLSI-M11-47 protocol based agar dilution method; conditions: Paraclostridium sordellii; in short: as §1
# Lacrimispora sphenoides = experiment: Antimicrobial activity against Clostridium sphenoides under anaerobic conditions after 44 hrs by CLSI-M11-47 protocol based agar dilution method; in short: as §1
structure (smiles),measurement,setting,value
CO/N=C(\C(=O)N[C@@H]1C(=O)N2C(C(=O)O)=C(CSc3nc(=O)c(O)nn3C)CS[C@H]12)c1csc(N)n1 [CEFTRIAXONE],MIC50,[1],> 64 µg/mL
same,MIC90,[1],> 64 µg/mL
same,MIC50,Bacteroides fragilis,> 64 µg/mL
same,MIC90,Bacteroides fragilis,> 64 µg/mL
same,MIC50,Bacteroides ovatus,> 64 µg/mL
same,MIC90,Bacteroides ovatus,> 64 µg/mL
same,MIC50,Prevotella buccae,0.25 µg/mL
same,MIC90,Prevotella buccae,64 µg/mL
same,MIC50,Prevotella intermedia,1 µg/mL
same,MIC90,Prevotella intermedia,16 µg/mL
same,MIC50,Prevotella nanceiensis,1 µg/mL
same,MIC90,Prevotella nanceiensis,8 µg/mL
same,MIC50,Prevotella oris,1 µg/mL
same,MIC90,Prevotella oris,8 µg/mL
same,MIC50,Anaerococcus tetradius,0.25 µg/mL
same,MIC90,Anaerococcus tetradius,0.5 µg/mL
same,MIC50,[2],0.125 µg/mL
same,MIC90,[2],0.25 µg/mL
same,MIC50,Schaalia odontolytica,0.125 µg/mL
same,MIC90,Schaalia odontolytica,0.5 µg/mL
same,MIC50,Actinomyces turicensis,0.125 µg/mL
same,MIC90,Actinomyces turicensis,0.5 µg/mL
same,MIC50,Cutibacterium acnes,0.015 µg/mL
same,MIC90,Cutibacterium acnes,0.06 µg/mL
same,MIC50,Collinsella aerofaciens,0.5 µg/mL
same,MIC90,Collinsella aerofaciens,2 µg/mL
same,MIC50,Eubacterium cylindroides,0.5 µg/mL
same,MIC90,Eubacterium cylindroides,2 µg/mL
same,MIC50,Slackia exigua,0.5 µg/mL
same,MIC90,Slackia exigua,2 µg/mL
same,MIC50,[3],32 µg/mL
same,MIC90,[3],64 µg/mL
same,MIC50,Thomasclavelia ramosa,0.25 µg/mL
same,MIC90,Thomasclavelia ramosa,0.5 µg/mL
same,MIC50,Clostridioides difficile,2 µg/mL
same,MIC90,Clostridioides difficile,64 µg/mL
same,MIC50,[4],2 µg/mL
same,MIC90,[4],64 µg/mL
same,MIC50,[5],2 µg/mL
same,MIC90,[5],64 µg/mL
same,MIC50,Lacrimispora sphenoides,2 µg/mL
same,MIC90,Lacrimispora sphenoides,64 µg/mL
CCO/N=C(\C(=O)N[C@@H]1C(=O)N2C(C(=O)[O-])=C(Sc3nc(-c4cc[n+](C)cc4)cs3)CS[C@H]12)c1nsc(NP(=O)(O)O)n1 [CEFTAROLINE FOSAMIL],MIC50,[1],64 µg/mL
same,MIC90,[1],> 64 µg/mL
same,MIC50,Bacteroides fragilis,64 µg/mL
same,MIC90,Bacteroides fragilis,> 64 µg/mL
same,MIC50,Bacteroides ovatus,64 µg/mL
same,MIC90,Bacteroides ovatus,> 64 µg/mL
same,MIC50,Prevotella buccae,0.5 µg/mL
same,MIC90,Prevotella buccae,64 µg/mL
same,MIC50,Prevotella intermedia,1 µg/mL
same,MIC90,Prevotella intermedia,16 µg/mL
same,MIC50,Prevotella nanceiensis,2 µg/mL
same,MIC90,Prevotella nanceiensis,32 µg/mL
same,MIC50,Prevotella oris,2 µg/mL
same,MIC90,Prevotella oris,32 µg/mL
same,MIC50,Anaerococcus tetradius,0.03 µg/mL
same,MIC90,Anaerococcus tetradius,0.125 µg/mL
same,MIC50,[2],0.06 µg/mL
same,MIC90,[2],0.25 µg/mL
same,MIC50,Schaalia odontolytica,0.015 µg/mL
same,MIC90,Schaalia odontolytica,0.25 µg/mL
same,MIC50,Actinomyces turicensis,0.015 µg/mL
same,MIC90,Actinomyces turicensis,0.25 µg/mL
same,MIC50,Cutibacterium acnes,≤ 0.008 µg/mL
same,MIC90,Cutibacterium acnes,0.06 µg/mL
same,MIC50,Collinsella aerofaciens,0.125 µg/mL
same,MIC90,Collinsella aerofaciens,0.25 µg/mL
same,MIC50,Eubacterium cylindroides,0.125 µg/mL
same,MIC90,Eubacterium cylindroides,0.25 µg/mL
same,MIC50,Slackia exigua,0.125 µg/mL
same,MIC90,Slackia exigua,0.25 µg/mL
same,MIC50,[3],0.5 µg/mL
same,MIC90,[3],1 µg/mL
same,MIC50,Thomasclavelia ramosa,1 µg/mL
same,MIC90,Thomasclavelia ramosa,1 µg/mL
same,MIC50,Clostridioides difficile,0.5 µg/mL
same,MIC90,Clostridioides difficile,16 µg/mL
same,MIC50,[4],0.5 µg/mL
same,MIC90,[4],16 µg/mL
same,MIC50,[5],0.5 µg/mL
same,MIC90,[5],16 µg/mL
same,MIC50,Lacrimispora sphenoides,0.5 µg/mL
same,MIC90,Lacrimispora sphenoides,16 µg/mL
Cc1ncc([N+](=O)[O-])n1CCO [METRONIDAZOLE],MIC50,[1],1 µg/mL
same,MIC90,[1],1 µg/mL
same,MIC50,Bacteroides fragilis,1 µg/mL
same,MIC90,Bacteroides fragilis,2 µg/mL
same,MIC50,Bacteroides ovatus,1 µg/mL
same,MIC90,Bacteroides ovatus,2 µg/mL
same,MIC50,Prevotella buccae,0.5 µg/mL
same,MIC90,Prevotella buccae,1 µg/mL
same,MIC50,Prevotella intermedia,0.25 µg/mL
same,MIC90,Prevotella intermedia,1 µg/mL
same,MIC50,Prevotella nanceiensis,0.5 µg/mL
same,MIC90,Prevotella nanceiensis,2 µg/mL
same,MIC50,Prevotella oris,0.5 µg/mL
same,MIC90,Prevotella oris,2 µg/mL
same,MIC50,Anaerococcus tetradius,1 µg/mL
same,MIC90,Anaerococcus tetradius,2 µg/mL
same,MIC50,[2],1 µg/mL
same,MIC90,[2],1 µg/mL
same,MIC50,Schaalia odontolytica,> 32 µg/mL
same,MIC90,Schaalia odontolytica,> 32 µg/mL
same,MIC50,Actinomyces turicensis,> 32 µg/mL
same,MIC90,Actinomyces turicensis,> 32 µg/mL
same,MIC50,Cutibacterium acnes,> 32 µg/mL
same,MIC90,Cutibacterium acnes,> 32 µg/mL
same,MIC50,Collinsella aerofaciens,0.5 µg/mL
same,MIC90,Collinsella aerofaciens,1 µg/mL
same,MIC50,Eubacterium cylindroides,0.5 µg/mL
same,MIC90,Eubacterium cylindroides,1 µg/mL
same,MIC50,Slackia exigua,0.5 µg/mL
same,MIC90,Slackia exigua,1 µg/mL
same,MIC50,[3],> 64 µg/mL
same,MIC90,[3],> 64 µg/mL
same,MIC50,Thomasclavelia ramosa,1 µg/mL
same,MIC90,Thomasclavelia ramosa,1 µg/mL
same,MIC50,Clostridioides difficile,0.5 µg/mL
same,MIC90,Clostridioides difficile,4 µg/mL
same,MIC50,[4],0.5 µg/mL
same,MIC90,[4],4 µg/mL
same,MIC50,[5],0.5 µg/mL
same,MIC90,[5],4 µg/mL
same,MIC50,Lacrimispora sphenoides,0.5 µg/mL
same,MIC90,Lacrimispora sphenoides,4 µg/mL
CCC[C@@H]1C[C@@H](C(=O)N[C@@H]([C@H]2O[C@H](SC)[C@H](O)[C@@H](O)[C@H]2O)[C@H](C)Cl)N(C)C1 [CLINDAMYCIN],MIC50,[1],4 µg/mL
same,MIC90,[1],128 µg/mL
same,MIC50,Bacteroides fragilis,4 µg/mL
same,MIC90,Bacteroides fragilis,> 128 µg/mL
same,MIC50,Bacteroides ovatus,4 µg/mL
same,MIC90,Bacteroides ovatus,> 128 µg/mL
same,MIC50,Prevotella buccae,≤ 0.03 µg/mL
same,MIC90,Prevotella buccae,> 128 µg/mL
same,MIC50,Prevotella intermedia,≤ 0.03 µg/mL
same,MIC90,Prevotella intermedia,16 µg/mL
same,MIC50,Prevotella nanceiensis,≤ 0.03 µg/mL
same,MIC90,Prevotella nanceiensis,128 µg/mL
same,MIC50,Prevotella oris,≤ 0.03 µg/mL
same,MIC90,Prevotella oris,128 µg/mL
same,MIC50,Anaerococcus tetradius,0.5 µg/mL
same,MIC90,Anaerococcus tetradius,128 µg/mL
same,MIC50,[2],0.125 µg/mL
same,MIC90,[2],> 128 µg/mL
same,MIC50,Schaalia odontolytica,0.06 µg/mL
same,MIC90,Schaalia odontolytica,128 µg/mL
same,MIC50,Actinomyces turicensis,0.06 µg/mL
same,MIC90,Actinomyces turicensis,128 µg/mL
same,MIC50,Cutibacterium acnes,0.125 µg/mL
same,MIC90,Cutibacterium acnes,0.125 µg/mL
same,MIC50,Collinsella aerofaciens,0.06 µg/mL
same,MIC90,Collinsella aerofaciens,2 µg/mL
same,MIC50,Eubacterium cylindroides,0.06 µg/mL
same,MIC90,Eubacterium cylindroides,2 µg/mL
same,MIC50,Slackia exigua,0.06 µg/mL
same,MIC90,Slackia exigua,2 µg/mL
same,MIC50,[3],1 µg/mL
same,MIC90,[3],2 µg/mL
same,MIC50,Thomasclavelia ramosa,4 µg/mL
same,MIC90,Thomasclavelia ramosa,8 µg/mL
same,MIC50,Clostridioides difficile,2 µg/mL
same,MIC90,Clostridioides difficile,128 µg/mL
same,MIC50,[4],2 µg/mL
same,MIC90,[4],128 µg/mL
same,MIC50,[5],2 µg/mL
same,MIC90,[5],128 µg/mL
same,MIC50,Lacrimispora sphenoides,2 µg/mL
same,MIC90,Lacrimispora sphenoides,128 µg/mL
